Experimental data pooled from the literature.
Lines come from different studies, so protocols differ.
Target: MAP kinase-activated protein kinase 5 (MAPKAPK5, Homo sapiens, UniProt Q8IW41)

observed | mode | technique | concentration | quantity | result | SMILES
enzyme activity | inhibitor | radiometric | 1 µM | activity vs control | 85% | FC(F)(F)Oc1cccc(-c2cnc3ccc(-c4ccncc4)nn23)c1
cell-free assay |  | competition with immobilised ligand | 1 µM | remaining binding | 94% | Cc1nc(C2CCN(C(=O)c3ccc(OC(F)(F)F)cc3N)CC2)c2ncc(N3CCN(C)CC3)cc2n1
enzyme activity | inhibitor |  | 5 µM | remaining activity | 92.8% | O=C(Nc1cnn(-c2csc(C(=O)NC3COC3)c2)c1)Nc1ccccc1Cl
cell-free assay |  | competition with immobilised ligand | 1 µM | remaining binding | 82% | CNC(=O)Nc1ccc2c(c1)CC[C@@]21OC(=O)N(CC(=O)N(Cc2ccc(F)cc2)[C@@H](C)C(F)(F)F)C1=O
enzyme activity | inhibitor |  | 1 µM | inhibition | -14% | CN1CC(Oc2cnc(C#N)cc2-c2ccn3nc(NC(=O)C4CC4)cc3c2)C1
cell-free assay |  | competition with immobilised ligand | 1 µM | remaining binding | 100% | CN([C@@H]1CCc2c(CC(=O)O)c3cc(S(C)(=O)=O)ccc3n2C1)S(=O)(=O)c1ccc(F)cc1
enzyme activity | inhibitor | radiometric | 1 µM | remaining activity | 83% | CC(C)(C)c1nc2c(s1)c1nc(N)ncc1c1ccc(NS(=O)(=O)c3c(F)cccc3F)c(F)c12
enzyme activity | inhibitor |  | 1 µM | activity vs control | 101% | COc1cc(/C=C/C(=O)CC(=O)/C=C/c2ccc(O)c(OC)c2)ccc1O
enzyme activity | inhibitor |  | 10 µM | inhibition | 66% | CNC(=O)c1cc(Oc2ccc(NC(=O)Nc3ccc(Cl)c(C(F)(F)F)c3)cc2)ccn1
enzyme activity | inhibitor |  | 1 µM | activity vs control | 92% | Cc1ccc(C(=O)NCc2ccsc2)cc1C#Cc1cn(C(C)C)c2ncnc(N)c12
enzyme activity | inhibitor |  | 1 µM | inhibition | 19% | C=CC(=O)Nc1cc(Nc2nccc(Nc3cc(Cl)c(F)cc3C(C)(C)O)n2)c(OC)cc1N1CC[C@@H](N(C)C)C1
enzyme activity | inhibitor | radiometric | 2 µM | inhibition | 15.2% | Cn1cnc(Br)c1C1=CN(c2ncnc3[nH]cnc23)CCS1
enzyme activity | inhibitor |  | 10 µM | remaining activity | 77% | Oc1cccc(-c2nc(N3CCOCC3)c3oc4ncccc4c3n2)c1
enzyme activity | inhibitor |  | 1 µM | inhibition | < 10% | CCCS(=O)(=O)Nc1ccc(F)c(C(=O)c2c[nH]c3ncc(-c4ccc(Cl)cc4)cc23)c1F
cell-free assay |  | competition with immobilised ligand | 1 µM | remaining binding | 100% | CC1=C(C#N)C(c2ccc3c(c2)c(NC(=O)c2ccccc2C)nn3C)C(C#N)=C(C)N1
enzyme activity | inhibitor |  | 10 µM | remaining activity | 63% | Nc1nc(Nc2ccccc2)sc1C(=O)c1c(F)cccc1F
enzyme activity | inhibitor |  | 2 µM | inhibition | 0% | CNCc1ccc(-c2cc(-c3nc(-c4ccc(S(=O)(=O)C(C)C)cc4)cnc3N)on2)cc1

observed | mode | technique | concentration | quantity | result | SMILES
cell-free assay |  | competition with immobilised ligand | 1 µM | remaining binding | 100% | Cc1nc(Cc2cccc(C(F)(F)F)c2)sc1-c1ccc(C(N)=O)nc1
enzyme activity | inhibitor |  | 1 µM | inhibition | -1% | COc1cc2ncnc(Nc3ccc(Oc4ccccc4)c(C)c3C)c2cc1OC
cell-free assay |  |  | 0.5 µM | remaining signal | 82.7% | CCN(CC)CCNC(=O)c1c(C)[nH]c(/C=C2\C(=O)Nc3ccc(F)cc32)c1C
enzyme activity | inhibitor |  | 0.3 µM | inhibition | -3% | Cc1ccc(Nc2nccc(N(C)c3ccc4c(C)n(C)nc4c3)n2)cc1S(N)(=O)=O
enzyme activity | inhibitor |  | 10 µM | inhibition | 20% | CNc1cccc2cc(C(=O)Nc3ccc(C(=O)O)cc3)c(=O)[nH]c12
cell-free assay |  |  | 0.5 µM | remaining signal | 94.3% | N#CCCc1ccc2c(c1)-c1[nH]c3ccc([N+](=O)[O-])cc3c1CC(=O)N2
enzyme activity | inhibitor | radiometric | 1 µM | remaining activity | 78% | COc1cc(Nc2cnc(C#N)c(O[C@H](C)CN(C)C)n2)ncc1-c1cnn(C)c1
cell-free assay |  | competition with immobilised ligand | 1 µM | remaining binding | 78% | O=C1CCc2cc(Nc3cc(OC4CCOCC4)c([N+](=O)[O-])cc3Cl)ccc2N1
enzyme activity | inhibitor |  | 10 µM | remaining activity | 103% | CC(C)(C)C(=O)c1sc(NC2CCCCC2)nc1N
cell-free assay |  | competition with immobilised ligand | 1 µM | remaining binding | 100% | CO[C@@H](C)c1c(Nc2ccc([C@@H](N(C)C(=O)C3CCS(=O)(=O)CC3)C(F)(F)F)cc2)cnc2cc(Cl)nn12
enzyme activity | inhibitor |  | 10 µM | remaining activity | 93% | Cn1c(=O)n(-c2ccc(C(C)(C)C#N)cc2)c2c3cc(-c4cnc5ccccc5c4)ccc3ncc21
cell-free assay |  |  | 0.5 µM | remaining signal | 87.5% | COc1ccc(COc2ccc(Cc3cnc(N)nc3N)cc2OC)cc1
enzyme activity | inhibitor |  | 10 µM | remaining activity | 104% | CCN(CC)c1ccc(C2=NNC(=O)CC2C)cc1[N+](=O)[O-] (stereo not drawn)
enzyme activity | inhibitor |  | 1 µM | inhibition | 0% | CN(c1ncccc1CNc1nc(Nc2ccc3c(c2)CC(=O)N3)ncc1C(F)(F)F)S(C)(=O)=O
cell-free assay |  | competition with immobilised ligand | 0.1 µM | remaining binding | 100% | COCCOc1nc(-c2ccc(Cl)nc2)nc2c1CN(C(=O)c1ncn3ccccc13)CC2
enzyme activity | inhibitor |  | 5 µM | remaining activity | 99.7% | O=C(Nc1cnn(-c2csc(C(=O)NC3COC3)c2)c1)Nc1c(F)cccc1Cl
